# Compound activity as filed in PubChem BioAssay.
# PKD1 kinase inh = inhibitors of human PKD1 kinase, biochemical, fluorescence polarization. Serine/threonine-protein kinase D1 (Homo sapiens), Q15139. PKD1 kinase fluorescence polarization assay. inhibition, % (no concentration beside the values). actives 0.056% (n = 200,000)
# L major viab = Leishmania major promastigote growth inhibition, primary screen | Leishmania major promastigotes, resazurin fluorescence viability | inhibition, % at 10 µM | actives 9% (n = 200,000) | AID 1063, 2008;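 note: promastigotes grown with compound for 44 hours at 28 °C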
# Avidin bead fluor = green autofluorescence of compounds with avidin beads – biophysical, 488/530 nm, flow cytometry, artefact control, profiling panel; fluorescence (KMESF) at 10 µM; AID 1775, 2009; compound fluorescence 488/530 nm; active compounds read high; actives 0.38% (n = 220,000); in the data active = fluorescence above about 47
# ABCG2 block = ABCG2 efflux pump inhibitors, primary screen, multiplex with ABCB1, IgMXP3 cells, flow cytometry; inhibition, % at 6.6 µM; actives 0.1% (n = 190,000); JC-1 efflux; Broad substrate specificity ATP-binding cassette transporter ABCG2 (Homo sapiens), Q9UNQ0; AID 1325, 2008;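 active = inhibition above 80%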
# Target sequence (Q9UNQ0 whole entry, looked up): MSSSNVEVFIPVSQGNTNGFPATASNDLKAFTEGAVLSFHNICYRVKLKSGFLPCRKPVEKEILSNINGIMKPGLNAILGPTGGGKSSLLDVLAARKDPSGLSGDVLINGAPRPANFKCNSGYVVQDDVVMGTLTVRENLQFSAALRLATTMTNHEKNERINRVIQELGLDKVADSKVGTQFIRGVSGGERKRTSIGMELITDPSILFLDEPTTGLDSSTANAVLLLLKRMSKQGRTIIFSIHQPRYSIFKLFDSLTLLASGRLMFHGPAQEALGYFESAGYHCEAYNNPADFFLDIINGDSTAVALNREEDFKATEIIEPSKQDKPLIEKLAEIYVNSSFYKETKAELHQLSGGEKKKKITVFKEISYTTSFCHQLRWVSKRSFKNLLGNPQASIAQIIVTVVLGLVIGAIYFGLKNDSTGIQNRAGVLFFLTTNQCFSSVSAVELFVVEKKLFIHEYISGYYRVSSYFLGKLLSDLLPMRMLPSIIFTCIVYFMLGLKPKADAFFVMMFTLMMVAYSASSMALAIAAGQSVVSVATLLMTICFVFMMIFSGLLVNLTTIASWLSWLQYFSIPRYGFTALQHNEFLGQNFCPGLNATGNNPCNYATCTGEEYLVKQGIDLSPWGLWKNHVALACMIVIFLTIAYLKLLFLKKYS
#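 Test system: IgMXP3 (ABCG2) plus far-red-tagged CCRF-Adr (ABCB1) cells / Amount: 3 million cells/mL in well / Reagent: JC-1 transporter substrate / Timing: 10 min compound exposure, 25 °C / Signal: flow cytometry, 530 nm JC-1 signal / Read-out: percent efflux inhibition, scaled nicardipine 100% to DMSO 0% / Benchmarks: nicardipine as high control, DMSO as low control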
# ABCB1 inh = ABCB1 efflux pump inhibitors, primary screen, cell-based, multiplex, flow cytometry, ABCG2 counter-screen. ATP-dependent translocase ABCB1 (Homo sapiens), P08183. CCRF-Adr cells, JC-1 efflux. inhibition, % at 6.6 µM. actives 0.067% (n = 190,000). AID 1326, 2008; in the data active = inhibition above about 40%;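 note: higher value means more JC-1 retained so stronger ABCB1 efflux block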
# GSH fluor = compound fluorescence on glutathione beads, profiling panel, artefact control, biophysical, 488/530 nm, flow cytometry | GSH beads flow cytometry, compound fluorescence 488/530 nm; active compounds read high | fluorescence (KMESF) at 10 µM | actives 0.25% (n = 190,000); in the data active = fluorescence above about 89;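 note: glutathione beads carrying GST-tagged Bcl family fusion proteins plus one bare bead set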
# ABCB1 confirm = ABCB1 efflux pump inhibitors, confirmation, cell-based, single point, ABCG2 counter-screen | shares compounds with ABCG2 block | CCRF-Adr cells, JC-1 efflux, flow cytometry | inhibition, % at 6.6 µM | actives 7% (n = 270);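 active = inhibition of pump activity above 50%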
# ABCG2 single pt = ABCG2 efflux pump inhibitors, confirmation, single point, IgMXP3 cells, ABCB1 counter-screen paired; inhibition, % at 6.6 µM; actives 6% (n = 270); JC-1 efflux, flow cytometry; shares compounds with ABCG2 block;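 active = inhibition above 50%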
# IgMXP3 fluor = compound autofluorescence in ABCG2-expressing IgMXP3 cells, confirmation, artefact control for ABC transporter inhibitor project, cell-based, 488/530 nm, flow cytometry | fluorescence at 6.6 µM | shares compounds with ABCG2 block | compound autofluorescence 488/530 nm; active compounds read high | actives 30% (n = 270);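 active = fluorescence in ABCG2-expressing cells above the plate's control-well mean plus 3 SD, cut at about 15 in these data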
# CCRF autofluor = compound autofluorescence in ABCB1-expressing CCRF-Adr cells, confirmation, artefact control for ABC transporter inhibitor project, cell-based, 488/530 nm, flow cytometry | compound autofluorescence 488/530 nm; active compounds read high | fluorescence at 6.6 µM | shares compounds with ABCG2 block | actives 30% (n = 270);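 active = fluorescence beyond the plate control mean plus 3 SD, with a fluorescence-to-maximum score over 2, cut at about 25 in these data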
# Numbers stand for hits; 0 = inactive; - = no result shown; + = active, no number. Only a selection was taken, and hits are over-represented in it overall. Cut-off read from the data, not from the text of the source, unless noted: active = inhibition above about 50%; inactive = the rest.
SMILES,PKD1 kinase inh,L major viab,Avidin bead fluor,ABCG2 block,ABCB1 inh,GSH fluor,ABCB1 confirm,ABCG2 single pt,IgMXP3 fluor,CCRF autofluor
CCOC(=O)CSc1nc2cc(C)cc(C)c2cc1C#N,0,0,0,98.7,0,0,0,0,61,0
CN(C)CCCNC(NC(=O)/C=C/c1ccccc1)C(Cl)(Cl)Cl (stereo not given),-,-,0,-,-,-,-,-,-,-
O=Cc1c(Cl)[nH]c(=O)n1-c1ccccc1,0,0,0,104,0,0,0,0,0,0
CCN1CCN(C2=CC3=CC(=C(C#N)C#N)CCC3CC2)CC1 (stereo not given),0,87.6,0,0,69.6,0,0,0,34.7,92.9
S=C(NCC1CCCO1)Nc1ccc(Nc2ccccc2)cc1 (stereo not given),0,0,0,0,0,0,-,-,-,-
COc1ccc(N2CCN(C(=O)c3ccc(NS(=O)(=O)c4ccccc4)cc3)CC2)cc1,0,0,0,83.4,0,0,0,0,62.6,0
CCOC(=O)c1cc(-c2cccnc2)nn1-c1ccccc1C,0,0,0,0,0,0,-,-,-,-
COCCn1c(C)cc(C(=O)CSc2nc(C)cc(C)c2C#N)c1C,0,0,0,97.2,0,0,0,0,24.2,0
COc1ccc(OC)c(NC(=O)C2CC(C)=C(C)CC2C(=O)O)c1 (stereo not given),0,0,0,0,0,0,-,-,-,-
CC(=O)c1ccc(NC(=O)C2(c3ccccc3)CCOCC2)cc1,0,0,0,0,0,0,-,-,-,-
COc1ccc(S(=O)(=O)N2CCN(C)CC2)cc1Br,0,0,0,0,0,0,-,-,-,-
Nn1c(Cc2cccc3ccccc23)nnc1SCc1ccc(Cl)c(Cl)c1,0,0,0,81.7,66.5,0,0,0,0,0
COc1ccc2nc(NC(=O)Cn3cnc4ccccc4c3=O)sc2c1,-,-,0,-,-,-,-,-,-,-
Cc1ccc(S(=O)(=O)N(C)C)cc1NC(=O)CCc1ccccc1,-,-,0,-,-,-,-,-,-,-
CCc1nc(C)cn1S(=O)(=O)c1cc(Cl)c(OC)cc1Cl,0,0,0,0,0,0,-,-,-,-
NC(=NCCc1c[nH]c2ccccc12)NC(=O)c1ccc(F)cc1,-,-,0,-,-,-,-,-,-,-
CN1/C(=C\C(=O)COC(=O)c2ccccc2O)C(C)(C)c2ccccc21,-,-,0,-,-,-,-,-,-,-
COc1ccc(C(=O)CC2OC(=O)c3ccccc32)cc1OC (stereo not given),0,0,0,0,0,0,-,-,-,-
O=C1S/C(=C/c2ccc(N3CCOCC3)o2)C(=O)N1Cc1ccc(F)cc1,0,0,0,111,0,0,0,0,196,41
N#CC(C#N)=C1C=C2C=C(N3CCCCCC3)CCC2CC1 (stereo not given),0,0,0,0,115.6,0,138.5,0,46.1,131
OC1(c2cccc(C(F)(F)F)c2)CCN(c2ccc(-c3ccccc3)nn2)CC1,0,0,0,93,0,0,0,0,0,51
NNC(=O)CS(=O)(=O)c1ccc(Cl)cc1,-,-,0,-,-,-,-,-,-,-
O=C(NCc1nc2ccccc2[nH]1)C1=C[C@H](c2ccccc2)C[C@H](OCc2ccc(CO)cc2)O1,0,0,0,0,0,0,-,-,-,-
COc1cccc(CNC(=O)C(=O)NCC(c2ccco2)N2CCOCC2)c1 (stereo not given),0,0,0,0,65.1,0,0,0,0,0
CC(O)CNc1nc2c(c(=O)n(C)c(=O)n2C)n1Cc1cccc(Br)c1 (stereo not given),0,0,0,91.3,0,0,0,0,0,114
SMILES,PKD1 kinase inh,L major viab,Avidin bead fluor,ABCG2 block,ABCB1 inh,GSH fluor,ABCB1 confirm,ABCG2 single pt,IgMXP3 fluor,CCRF autofluor
O=C(CN1C(=O)c2cccc3cccc(c23)C1=O)N1CCCCCC1,0,0,0,0,0,0,-,-,-,-
COC(=O)CSc1nc(C)c2c(n1)CCCC2,0,0,0,0,0,0,-,-,-,-
CC(=O)Nc1ccc(S(=O)(=O)NNC(=O)c2cccc(Cl)c2)cc1,0,0,0,0,0,0,-,-,-,-
O=C(Nc1ccc(C(=O)O)cc1)Nc1ccc(F)cc1F,0,0,0,190.4,51.1,0,0,0,0,0
O=c1c2cc(NC(=S)N3CCC(N4CCCCC4)CC3)ccc2nc2n1CCCCC2,0,0,0,0,0,0,-,-,-,-
N#Cc1ccc(COC(=O)c2ccc(N3CCCC3)c([N+](=O)[O-])c2)cc1,0,0,0,89.8,0,0,0,0,0,0
COC(=O)c1ccc(C(C(=O)NC2CCCCC2)N(Cc2ccccc2)C(=O)Cc2cccs2)cc1 (stereo not given),0,99,0,0,48,0,0,0,0,0
COc1ccc(C(=O)Cn2nnc(-c3ccccc3NC(=O)C3CC3)n2)cc1,0,0,0,82.3,0,0,0,0,70,0
COc1ccccc1NC(=S)NCc1ccc2c(c1)OCO2,0,0,0,0,0,0,-,-,-,-
NS(=O)(=O)c1ccc(NS(=O)(=O)c2ccc(NC(=S)Nc3ccccc3)cc2)cc1,0,0,0,0,0,0,-,-,-,-
Cc1ccc2cc3c(nc2c1)OCC3,-,-,0,-,-,-,-,-,-,-
O=C(CCNS(=O)(=O)c1cccc2nonc12)NCc1cccs1,0,0,0,0,0,0,-,-,-,-
CN1CCN(C2=CC3=CC(=C(C#N)C#N)CCC3CC2)CC1 (stereo not given),0,0,0,85.0,+,0,68.4,53.3,28.8,46.8
Cc1cccc2sc(NS(C)(=O)=O)nc12,0,0,0,0,0,0,-,-,-,-
CCN(CC)c1nc(-c2cccc(OC)c2O)nc2ccccc12,0,0,0,82.6,0,0,0,0,17,108
O=C(N/N=C1\CCCc2c1[nH]c1ccc([N+](=O)[O-])cc21)c1ccncc1,0,0,0,113.8,0,0,0,0,0,0
